From paper PMC7923394 (Nature chemical biology, 2020)
Where no end group is shown, it is not given here. The star is where a group is joined. αGalNAc = CC(=O)N[C@@H]1[C@@H](O)[C@@H](O)[C@@H](CO)O[C@@H]1*

Experiments:
Assay in all cases: Enzyme kinetics, UDP-[3H]-GalNAc transfer to
Assay type in all cases: biochemical
human GalNAc-T4 = settings: peptide as acceptor substrate; Supplementary Fig. 16a
human GalNAc-T12 = settings: peptide as acceptor substrate; Supplementary Fig. 16a
How it was run: (§1)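 Radiochemical transfer assay with 0.02–0.03 µM purified enzyme, 0.02–0.7 mM acceptor and 0.2 mM UDP-[3H]-GalNAc in 100 mM sodium cacodylate pH 6.5, 1 mM β-mercaptoethanol and 10 mM MnCl2 at 37 °C. T6 and T12 were HEK293F-expressed and His-Trap purified. Reactions were EDTA-quenched and product separated by Sephadex G10. Initial rates (<30% donor used) were normalised to a fresh-enzyme reference glycopeptide. Runs used 5–7 concentrations, 2–5 repeats, and Michaelis–Menten (± substrate-inhibition) fits.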

human GalNAc-T3 = target: T1, human GalNAc-T3 (Homo sapiens, UniProt Q14435); settings: naked peptides as acceptor substrates
T1 sequence (Q14435 92-633): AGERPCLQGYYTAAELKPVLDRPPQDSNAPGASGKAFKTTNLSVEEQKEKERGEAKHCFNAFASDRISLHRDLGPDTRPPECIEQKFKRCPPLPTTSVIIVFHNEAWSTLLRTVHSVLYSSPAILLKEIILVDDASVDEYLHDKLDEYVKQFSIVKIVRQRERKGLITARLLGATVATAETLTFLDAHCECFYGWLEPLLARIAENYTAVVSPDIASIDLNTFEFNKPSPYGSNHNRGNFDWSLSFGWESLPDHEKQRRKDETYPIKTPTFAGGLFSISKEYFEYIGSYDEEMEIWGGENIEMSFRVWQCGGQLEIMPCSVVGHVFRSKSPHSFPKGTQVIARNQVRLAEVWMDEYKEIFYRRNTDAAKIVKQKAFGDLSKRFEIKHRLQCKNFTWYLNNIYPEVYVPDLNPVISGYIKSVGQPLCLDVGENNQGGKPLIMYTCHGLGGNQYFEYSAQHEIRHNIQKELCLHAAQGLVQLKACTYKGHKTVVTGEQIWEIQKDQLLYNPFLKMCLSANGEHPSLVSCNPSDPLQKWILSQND
How it was run: as §1

human GalNAc-T6 = target: T2, human GalNAc-T6 (Homo sapiens, UniProt Q8NCL4); settings: peptide as acceptor substrate
T2 sequence (Q8NCL4 1-622): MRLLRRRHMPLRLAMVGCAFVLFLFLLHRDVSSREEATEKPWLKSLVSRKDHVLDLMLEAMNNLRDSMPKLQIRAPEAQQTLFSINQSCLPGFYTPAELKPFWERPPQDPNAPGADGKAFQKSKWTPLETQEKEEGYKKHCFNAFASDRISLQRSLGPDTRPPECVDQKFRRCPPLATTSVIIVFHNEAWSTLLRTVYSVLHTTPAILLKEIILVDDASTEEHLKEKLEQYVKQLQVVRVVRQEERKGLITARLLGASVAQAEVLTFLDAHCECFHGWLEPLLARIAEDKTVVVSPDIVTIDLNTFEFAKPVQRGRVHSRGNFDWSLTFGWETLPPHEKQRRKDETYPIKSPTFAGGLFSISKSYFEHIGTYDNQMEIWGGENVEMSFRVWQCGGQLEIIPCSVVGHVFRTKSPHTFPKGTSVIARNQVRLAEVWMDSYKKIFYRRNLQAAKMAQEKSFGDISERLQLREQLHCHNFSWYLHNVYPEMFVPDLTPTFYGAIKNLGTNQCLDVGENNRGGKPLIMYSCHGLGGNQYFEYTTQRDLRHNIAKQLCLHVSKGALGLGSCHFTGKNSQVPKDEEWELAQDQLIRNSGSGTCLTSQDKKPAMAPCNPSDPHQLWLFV
How it was run: as §1

FGF23b: shorter FGF23 model peptide substrate (A171–T178)
activity of GalNAc-T4 against the peptide (human GalNAc-T4): very low
activity of GalNAc-T12 against the peptide (human GalNAc-T12): very low

GAYAVTPGPAG [OP1]
activity among the OP1 to OP10 peptide series (human GalNAc-T3): the most active of the series

FGF23c: FGF23 model glycopeptide substrate (T*171–T178, T* = Thr-O-GalNAc) (T(αGalNAc)PIPRRHT-NH2; UniProt Q9GZV9 171-178, looked up, fragment)
Km of GalNAc-T6 compared to GalNAc-T3 (human GalNAc-T6): slightly better Km
Kcat of GalNAc-T6 relative to that of GalNAc-T3 (human GalNAc-T6; Supplementary Fig. 16b): ~ 3.5 fold
